From ChEMBL document CHEMBL4330057, “Second generation of diazachrysenes: Protection of Ebola virus infected mice and mechanism of action” (Eur J Med Chem, 2019)
pEC50: −log10 of the molar value. The source made the active and inactive calls. No cut-off for these calls is given here.

Assays:
[1] = Hepatotoxicity in 6 hrs post fertilized transgenic l-fabp:EGFP zebrafish embryo assessed as change in liver area index up to 40 uM up to 120 hrs post fertilization by fluorescence assay; format: toxicity, Danio rerio; conditions: in vivo
Procedure, shortened: (§1)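 Tg(l-fabp:EGFP) zebrafish embryos exposed from 6 hpf. At 120 hpf, liver area index (liver area/lateral body area) and liver fluorescence assessed by in vivo imaging.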

[2] = Toxicity in 6 hrs post fertilized zebrafish embryo assessed as lethal effect on egg coagulation up to 50 uM up to 120 hrs post fertilization by inverted microscopic method; design: species or system Danio rerio; conditions: in vivo
Ebolavirus = assay: Antiviral activity against Ebolavirus H. sapiens-wt/1995/Kikwit-9510621 infected in human HeLa cells assessed as inhibition of viral infection pretreated for 2 hrs followed by viral infection and measured after 48 hrs by EboV GP immunostaining based high content imaging analysis; format: functional, organism-based; conditions: Orthoebolavirus, H. sapiens-wt/1995/Kikwit-9510621, HeLa; for pEC50: read-out: EC50
HeLa [3] = assay: Inhibition of lysosome fusion with autophagosome in human HeLa cells harboring GFP-LC3 assessed as increase in GFP-LC3-2 clustering up to 50 uM after 6 hrs by Western blot analysis; format: functional, cell-based
Procedure, shortened: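 HeLa cells were exposed to compound for 6 h, then lysed and analysed by Western blot.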

[4] = Toxicity in 6 hrs post fertilized zebrafish embryo assessed as teratogenic effect by measuring malformation of tail up to 50 uM up to 120 hrs post fertilization by inverted microscopic method; format: tissue-based, Danio rerio; conditions: in vivo
[5] = Selectivity index, ratio of LC50 for toxicity in transgenic zebrafish embryo assessed as mortality to EC50 for Ebolavirus H. sapiens-wt/1995/Kikwit-9510621; conditions: read-out: Selectivity Index
HeLa [6] = assay: Induction of lysosomotropism in human HeLa cells infected with Ebolavirus assessed as increase in red fluorescence at 2 uM for 2 hrs by acridine orange staining based assay; format: functional, cell-based
Procedure, shortened: (§2)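 HeLa cells were pretreated with compound for 2 h, then given acridine orange for 30 min and washed. Red AO fluorescence in acidic compartments was imaged, and total intensity and average area were scored by high-content imaging. Eight wells per point, about 3000 cells/well, mean ± SD, representative of three independent experiments.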

HeLa [7] = assay: Induction of lysosomotropism in human HeLa cells infected with Ebolavirus assessed as expansion of acid compartments at 2 uM for 2 hrs by acridine orange staining based assay; format: functional, cell-based; procedure, shortened: as §2
HeLa [8] = assay: Cytotoxicity against human HeLa cells at 50 uM after 2 hrs; format: cell-based
[9] = Toxicity in 6 hrs post fertilized zebrafish embryo assessed as teratogenic effect by measuring malformation of head up to 50 uM up to 120 hrs post fertilization by inverted microscopic method; format: tissue-based, Danio rerio; conditions: in vivo
[10] = Toxicity in 6 hrs post fertilized zebrafish embryo assessed as mortality up to 120 hrs post fertilization; design: species or system Danio rerio; conditions: in vivo
[11] = target: Cathepsin B (Homo sapiens) (UniProt P07858); assay: Inhibition of cathepsin B activity in human HeLa cells at 2 uM after 12 hrs by magic red substrate based fluorescence assay; format: cell-based
Procedure, shortened: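 HeLa cells were exposed to compound for 12 h, then given the Magic Red cathepsin B peptide reporter, washed, and imaged at Ex/Em 590/630. Total intensity and average area of red fluorescence were scored by high-content analysis. Eight wells per point, about 3000 cells/well, mean ± SD, three independent experiments.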

[12] = Selectivity index, ratio of toxic concentration for hepatotoxicity in transgenic l-fabp:EGFP zebrafish embryo to EC50 for Ebolavirus H. sapiens-wt/1995/Kikwit-9510621; format: toxicity; conditions: read-out: Selectivity Index
[13] = Myelotoxicity in 6 hrs post fertilized transgenic mpx:GFP zebrafish embryo assessed as reduction in neutrophil occurrence up to 20 uM measured at 72 hrs hrs post fertilization by fluorescence assay; design: species or system Danio rerio
Procedure, shortened: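 Tg(mpx:GFP) zebrafish embryos with GFP-labelled neutrophils were treated with compound. At 72 hpf, neutrophil fluorescence of the whole embryo and neutrophil occurrence were assessed.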

[14] = Acute toxicity in C57Bl/6 mouse assessed as effect on appearance at 20 mg/kg/day, ip qd for 7 days measured twice daily for 28 days; format: organism-based; conditions: in vivo, 672 h
Procedure, shortened: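 Six healthy mice received 20 mg/kg i.p. once daily for seven doses. Behaviour and appearance observed twice daily for 28 days after the last dose.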

Cytochrome P450 3A4 [15] = target: T1, Cytochrome P450 3A4 (Homo sapiens, UniProt P08684); assay: Inhibition of CYP3A4 (unknown origin) using 7-benzyloxyquinoline as substrate; format: ADME
T1 sequence (P08684 whole entry): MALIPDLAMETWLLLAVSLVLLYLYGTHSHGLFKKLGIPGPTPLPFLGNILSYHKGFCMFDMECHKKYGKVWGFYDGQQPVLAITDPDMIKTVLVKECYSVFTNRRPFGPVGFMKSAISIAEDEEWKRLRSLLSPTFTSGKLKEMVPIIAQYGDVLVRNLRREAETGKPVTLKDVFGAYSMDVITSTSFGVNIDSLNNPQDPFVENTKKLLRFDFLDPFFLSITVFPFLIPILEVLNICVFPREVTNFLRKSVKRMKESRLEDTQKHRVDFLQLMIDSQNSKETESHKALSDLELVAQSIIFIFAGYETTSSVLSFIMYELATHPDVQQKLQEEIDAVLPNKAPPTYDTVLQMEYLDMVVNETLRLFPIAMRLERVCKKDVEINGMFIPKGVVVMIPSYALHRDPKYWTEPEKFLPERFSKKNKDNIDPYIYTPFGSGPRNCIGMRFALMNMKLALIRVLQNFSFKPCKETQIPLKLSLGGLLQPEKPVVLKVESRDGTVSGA
Procedure, shortened: (§3)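 CYP IC50 was taken from the net fluorescent signal after incubation at 37 °C for a set time with active cytochrome P450 enzyme and a fluorescent probe substrate.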

[16] = Solubility of the compound in pH 7.4 buffer by laser nephelometric method; format: physicochemical
Procedure, shortened: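 Solubility at pH 7.4 was measured by laser nephelometry (light scattering), in triplicate.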

[17] = tested on: Vesicular stomatitis virus; assay: Antiviral activity against VSV expressing GFP infected in human HeLa cells assessed as inhibition of viral infection at 50 uM pre-incubated for 2 hrs followed by viral infection and measured after 6 hrs by cell mask deep red staining based assay; format: functional, organism-based
Procedure, shortened: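 HeLa cells pretreated 2 h with compound, then infected with rVSV-EBOV-GP-GFP (8 h) or VSV-GFP (6 h), and stained with Cell Mask Deep Red. Relative inhibition = 1 minus (% GFP-expressing cells normalised to mock). Mean ± SD of three replicates, representative of three independent experiments.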

[18] = Apparent permeability from basolateral to apical side in MDCK cells; format: ADME, cell-based, Canis lupus familiaris; conditions: dog
Procedure, shortened: (§4)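 Apparent permeability measured in MDCK cell monolayers, apical→basolateral and basolateral→apical directions, three biological replicates.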

Zaire ebolavirus = assay: Antiviral activity against Ebolavirus Mayinga infected in Balb/c mouse assessed as protection against viral infection by measuring host survival at 10 mg/kg, ip administered 2 hrs prior to viral infection daily for 6 days and measured for 14 days relative to control; format: functional, 1976
Cytochrome P450 3A4 [19] = target: T1, Cytochrome P450 3A4; assay: Inhibition of CYP3A4 (unknown origin) using dibenzylfluorescein as substrate; format: ADME; procedure, shortened: as §3
Cytochrome P450 3A4 [20] = target: T1, Cytochrome P450 3A4; assay: Inhibition of CYP3A4 (unknown origin) using 7-benzyloxy-4-trifluoromethylcoumarin as substrate; format: ADME; procedure, shortened: as §3
[21] = Half life in mouse liver microsomes; format: ADME, Microsome
Procedure, shortened: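 Substrate depletion with mouse or human liver microsomes, 1 h at 37 °C. Clearance (μL/min/mg) and half-life derived.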

[22] = Drug metabolism in C57Bl/6 mouse assessed as bis-oxygenation metabolite formation at 20 mg/kg/day, ip qd for 7 days measured at 24 hrs post last dose by UHPLC/MS analysis; format: ADME, organism-based; conditions: in vivo
Procedure, shortened: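 Serum from two mice dosed 20 mg/kg/day i.p. taken 24 h after the last dose. Compound quantified by UHPLC/MS and screened for M+2, M+16, M-2 and M+32 products or combinations.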

[23] = Apparent permeability from apical to basolateral side in MDCK cells; format: ADME, cell-based, Canis lupus familiaris; conditions: dog; procedure, shortened: as §4
[24] = Hepatotoxicity in 6 hrs post fertilized transgenic l-fabp:EGFP zebrafish embryo assessed as change in liver area index up to 30 uM up to 120 hrs post fertilization by fluorescence assay; format: toxicity, Danio rerio; conditions: in vivo; procedure, shortened: as §1
HeLa [25] = assay: Induction of lysosome suppression in human HeLa cells assessed as vesicular compartment expansion pretreated for 2 hrs by uranyl acetate staining based transmission electron microscopic method; format: functional, subcellular
Procedure, shortened: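 HeLa cells mock-treated or treated 2 h with compound, then left uninfected or infected with rVSV-EBOV-GP-GFP for 2 h or 6 h. Processed for transmission electron microscopy to examine vesicular compartments.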

[26] = Stability in plasma (unknown origin) after 1 hr at 37 degC; format: ADME, cell-free; conditions: read-out: Stability
Procedure, shortened: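 Compound was incubated in plasma for 1 h at 37 °C, and the percent remaining was reported.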

SMILES | Activity [2] | EC90 (Ebolavirus) [nM] | pEC50 (Ebolavirus) | inhibition (HeLa [3]) | Activity [4] | selectivity ratio [5] | Activity (HeLa [6]) | Activity (HeLa [7]) | Activity (HeLa [8]) | Activity [9] | Activity [10] | LC50 [10] [nM] | inhibition [11] | selectivity ratio [12] | further results
Cl.Cl.Cl.Cl.c1cc(NCCN2CCOCC2)c2ccc3c(ccc4c(NCCN5CCOCC5)ccnc43)c2n1 | Non-Toxic | < 5000 | 6.15 | Active | Non-Toxic | 70 to 100 | inactive | Active | Toxic | Non-Toxic | Dose-dependent effect | 72100 | Active | 103 | Activity [1]: Non-Toxic; Activity [13]: Non-Toxic
Cl.Cl.Cl.Cl.c1cc(NCCCCN2CCOCC2)c2ccc3c(ccc4c(NCCN5CCOCC5)ccnc43)c2n1 | Non-Toxic | 850 | 6.59 | Active | Non-Toxic | 70 to 100 | inactive | Active | Toxic | Non-Toxic | Dose-dependent effect | 18900 | Active | 73 | Activity [14]: Non-Toxic; INH (Cytochrome P450 3A4 [15]): > 10 µM; solubility kinetic [16]: > 50 µg/mL; Activity [17]: Active; Papp B→A [18]: 43.2 to 67.3 ×10⁻⁶ cm/s; Activity (Zaire ebolavirus): 100%; INH (Cytochrome P450 3A4 [19]): > 10 µM; INH (Cytochrome P450 3A4 [20]): > 10 µM; half-life [21]: 1.03 h; Drug metabolism [22]: Metabolite_Notdetected; Papp A→B [23]: 39.3 to 67.2 ×10⁻⁶ cm/s; Activity [24]: Non-Toxic; Activity (HeLa [25]): Active; remaining at 1 h [26]: 60%
